# Source: ChEMBL document CHEMBL4007497, “Development of Potent and Selective Antagonists for the UTP-Activated P2Y4 Receptor” (J Med Chem, 2017)
# Values joined by “and” are separate entries in the source; they are usually repeats but may differ in a detail not shown here. Identical values can stand only once.
# Key:
# [1] = molecular target: T1, P2Y purinoceptor 4 (Homo sapiens, UniProt P51582); test: Antagonist activity at human P2Y4 receptor transfected in human 1321N1 cells assessed as inhibition of UTP-activated intracellular calcium mobilization preincubated for 30 mins followed by UTP addition by fluo-4-dye based fluorescence assay; format: functional, cell-based
# Outline: (§1)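 1321N1 astrocytoma cells stably expressing the human P2Y subtype, grown in DMEM with 10 % FCS and 200 μg/mL G418 at 37 °C. Plated 50,000 cells/well about 24 h before testing. Cells loaded with fluo-4 AM for 1 h, then placed in HBSS and preincubated 30 min with compound. Agonist was injected at about EC80: ADP 500 nM (P2Y1), UTP 500 nM (P2Y2, P2Y4), UDP 750 nM (P2Y6). Fluorescence read at ex 488/em 525 nm. At least three independent experiments in duplicate. IC50 obtained by nonlinear regression.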
# [2] = molecular target: T1, P2Y purinoceptor 4; test: Antagonist activity at human P2Y4 receptor transfected in human 1321N1 cells assessed as inhibition of UTP-activated intracellular calcium mobilization at 30 uM preincubated for 30 mins followed by UTP addition by fluo-4-dye based fluorescence assay; format: functional, cell-based
# [3] = molecular target: T1, P2Y purinoceptor 4; test: Antagonist activity at human P2Y4 receptor transfected in human 1321N1 cells assessed as inhibition of UTP-activated intracellular calcium mobilization at 100 uM preincubated for 30 mins followed by UTP addition by fluo-4-dye based fluorescence assay; format: functional, cell-based
# [4] = molecular target: T2, P2Y purinoceptor 1 (Homo sapiens, UniProt P47900); test: Antagonist activity at human P2Y1 receptor transfected in human 1321N1 cells assessed as inhibition of ADP-activated intracellular calcium mobilization preincubated for 30 mins followed by ADP addition by fluo-4-dye based fluorescence assay; format: functional, cell-based; outline: as §1
# [5] = molecular target: P2Y purinoceptor 2 (Homo sapiens, UniProt P41231); test: Antagonist activity at human P2Y2 receptor transfected in human 1321N1 cells assessed as inhibition of UTP-activated intracellular calcium mobilization preincubated for 30 mins followed by UTP addition by fluo-4-dye based fluorescence assay; format: functional, cell-based; outline: as §1
# [6] = molecular target: T3, P2Y purinoceptor 6 (Homo sapiens, UniProt Q15077); test: Antagonist activity at human P2Y6 receptor transfected in human 1321N1 cells assessed as inhibition of UDP-activated intracellular calcium mobilization preincubated for 30 mins followed by UDP addition by fluo-4-dye based fluorescence assay; format: functional, cell-based; outline: as §1
# [7] = molecular target: P2Y purinoceptor 12 (Homo sapiens, UniProt Q9H244); test: Antagonist activity at human P2Y12 receptor expressed in CHO cells assessed as inhibition of 2-MeSADP-induced beta-arrestin translocation preincubated for 30 mins followed by 2-MeSADP addition measured after 90 mins by luminescence-based topcount method; format: cell-based
# [8] = molecular target: T3, P2Y purinoceptor 6; test: Antagonist activity at human P2Y6 receptor transfected in human 1321N1 cells assessed as inhibition of UDP-activated intracellular calcium mobilization at 50 uM preincubated for 30 mins followed by UDP addition by fluo-4-dye based fluorescence assay; format: functional, cell-based
# [9] = molecular target: T2, P2Y purinoceptor 1; test: Antagonist activity at human P2Y1 receptor transfected in human 1321N1 cells assessed as inhibition of ADP-activated intracellular calcium mobilization at 50 uM preincubated for 30 mins followed by ADP addition by fluo-4-dye based fluorescence assay; format: functional, cell-based
# P2Y purinoceptor 2, sequence (P41231 whole entry): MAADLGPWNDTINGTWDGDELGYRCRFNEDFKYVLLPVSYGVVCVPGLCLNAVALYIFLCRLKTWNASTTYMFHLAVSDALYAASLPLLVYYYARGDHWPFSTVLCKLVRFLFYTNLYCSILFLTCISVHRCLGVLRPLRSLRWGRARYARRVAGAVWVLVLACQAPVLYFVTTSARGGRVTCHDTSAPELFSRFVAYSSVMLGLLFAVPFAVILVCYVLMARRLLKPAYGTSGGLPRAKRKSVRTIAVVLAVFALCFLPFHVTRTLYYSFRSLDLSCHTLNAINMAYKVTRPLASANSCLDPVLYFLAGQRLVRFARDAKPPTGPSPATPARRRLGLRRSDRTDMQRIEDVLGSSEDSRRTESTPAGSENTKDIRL
# T3 sequence (Q15077 whole entry): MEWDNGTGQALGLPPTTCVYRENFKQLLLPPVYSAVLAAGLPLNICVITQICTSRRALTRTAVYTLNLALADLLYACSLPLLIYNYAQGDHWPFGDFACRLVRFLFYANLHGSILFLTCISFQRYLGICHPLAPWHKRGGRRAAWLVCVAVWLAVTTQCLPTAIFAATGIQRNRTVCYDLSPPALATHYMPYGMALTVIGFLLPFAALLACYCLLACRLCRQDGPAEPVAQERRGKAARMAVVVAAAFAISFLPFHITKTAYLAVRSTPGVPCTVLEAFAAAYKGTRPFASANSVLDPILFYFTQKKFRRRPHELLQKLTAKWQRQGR
# T2 sequence (P47900 whole entry): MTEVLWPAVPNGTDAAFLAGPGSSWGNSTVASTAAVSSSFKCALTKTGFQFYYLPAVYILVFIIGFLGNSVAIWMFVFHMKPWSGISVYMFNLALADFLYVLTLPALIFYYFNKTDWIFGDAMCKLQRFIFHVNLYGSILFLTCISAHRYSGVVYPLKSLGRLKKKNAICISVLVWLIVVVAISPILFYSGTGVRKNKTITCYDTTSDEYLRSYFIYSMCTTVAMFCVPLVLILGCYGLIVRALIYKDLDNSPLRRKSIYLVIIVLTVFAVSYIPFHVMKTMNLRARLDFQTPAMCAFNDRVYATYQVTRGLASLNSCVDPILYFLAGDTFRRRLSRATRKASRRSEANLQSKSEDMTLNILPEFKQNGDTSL
# P2Y purinoceptor 12, sequence (Q9H244 whole entry): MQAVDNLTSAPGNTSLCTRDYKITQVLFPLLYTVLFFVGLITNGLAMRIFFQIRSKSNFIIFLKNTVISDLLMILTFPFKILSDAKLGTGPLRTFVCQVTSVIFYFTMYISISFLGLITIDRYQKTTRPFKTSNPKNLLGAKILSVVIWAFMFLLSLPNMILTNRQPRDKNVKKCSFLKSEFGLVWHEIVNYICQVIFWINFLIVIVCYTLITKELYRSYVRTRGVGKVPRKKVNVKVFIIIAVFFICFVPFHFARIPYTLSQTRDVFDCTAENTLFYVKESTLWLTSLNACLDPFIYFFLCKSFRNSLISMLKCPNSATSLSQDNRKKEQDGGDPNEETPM
# T1 sequence (P51582 whole entry): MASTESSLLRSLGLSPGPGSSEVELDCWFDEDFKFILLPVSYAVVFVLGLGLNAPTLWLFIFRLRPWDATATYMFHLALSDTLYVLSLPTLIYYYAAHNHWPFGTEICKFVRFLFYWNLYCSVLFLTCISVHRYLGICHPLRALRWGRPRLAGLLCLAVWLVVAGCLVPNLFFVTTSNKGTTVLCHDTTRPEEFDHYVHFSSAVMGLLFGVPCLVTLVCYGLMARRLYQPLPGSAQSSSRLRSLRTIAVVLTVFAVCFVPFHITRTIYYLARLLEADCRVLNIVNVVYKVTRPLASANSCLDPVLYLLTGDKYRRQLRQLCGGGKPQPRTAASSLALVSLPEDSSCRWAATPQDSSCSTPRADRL
Compound,IC50 [1] [µM],other results
Nc1c(S(=O)(=O)O)cc(Nc2ccc(C(=O)O)cc2)c2c1C(=O)c1ccccc1C2=O,30,inhibition [2]: 57%
Nc1c(S(=O)(=O)O)cc(Nc2ccc(Nc3nc(Cl)nc(Nc4ccc(S(=O)(=O)O)cc4)n3)c(S(=O)(=O)O)c2)c2c1C(=O)c1ccccc1C2=O,0.625,
Cc1ccc(C)c(Nc2cc(S(=O)(=O)O)c(N)c3c2C(=O)c2ccccc2C3=O)c1,11.2,
COc1ccc(Nc2cc(S(=O)(=O)O)c(N)c3c2C(=O)c2ccccc2C3=O)cc1OC,4.98,
Nc1c(S(=O)(=O)O)cc(NCc2ccccc2)c2c1C(=O)c1ccccc1C2=O,14.4,
Nc1c(S(=O)(=O)O)cc(Nc2cccc3ccccc23)c2c1C(=O)c1ccccc1C2=O,7.42,
Nc1c(S(=O)(=O)O)cc(Nc2ccc(O)cc2C(=O)O)c2c1C(=O)c1ccccc1C2=O,21.1,
Cc1cc(Nc2cccc(F)c2)c2c(c1N)C(=O)c1ccccc1C2=O,> 30,inhibition [2]: -4%
COc1cccc(Nc2cc(S(=O)(=O)O)c(N)c3c2C(=O)c2ccccc2C3=O)c1 [listing 1 of 3 here],1.7,
COc1ccc(Nc2cc(S(=O)(=O)O)c(N)c3c2C(=O)c2ccccc2C3=O)cc1,2.59,
Nc1c(S(=O)(=O)O)cc(Nc2cccc(F)c2C(=O)O)c2c1C(=O)c1ccccc1C2=O,> 100,inhibition [3]: 10%
Nc1c(S(=O)(=O)O)cc(Nc2ccc(Cl)cc2)c2c1C(=O)c1ccccc1C2=O,3.03,
Nc1c(S(=O)(=O)O)cc(Nc2ccc(Cc3ccccc3)cc2)c2c1C(=O)c1ccccc1C2=O,3.45,
COc1cccc(Nc2cc(S(=O)(=O)O)c(N)c3c2C(=O)c2ccccc2C3=O)c1 [listing 2 of 3 here],,inhibition [2]: 77%
Nc1c(S(=O)(=O)O)cc(Nc2ccccc2C(=O)O)c2c1C(=O)c1ccccc1C2=O,6.1,
Nc1c(S(=O)(=O)O)cc(Nc2ccc(Oc3ccc(Cl)cc3)cc2)c2c1C(=O)c1ccccc1C2=O,0.373,
Nc1c(S(=O)(=O)O)cc(Nc2ccc(Br)cc2C(=O)O)c2c1C(=O)c1ccccc1C2=O,> 100,inhibition [2]: 30%
Nc1c(S(=O)(=O)O)cc(NCCc2ccccc2)c2c1C(=O)c1ccccc1C2=O,7.18,
Nc1c(S(=O)(=O)O)cc(Nc2cccc(Br)c2)c2c1C(=O)c1ccccc1C2=O,6.96,
O=C1c2ccccc2C(=O)c2c(Nc3cccc(F)c3)cc(S(=O)(=O)O)cc21,30,
Cc1cc(Cl)ccc1Nc1cc(S(=O)(=O)O)c(N)c2c1C(=O)c1ccccc1C2=O,2.2,
Cc1cc(C)cc(Nc2cc(S(=O)(=O)O)c(N)c3c2C(=O)c2ccccc2C3=O)c1,6.45,

Compound,IC50 [1] [µM],other results
Cc1cc(Nc2cc(S(=O)(=O)O)c(N)c3c2C(=O)c2ccccc2C3=O)ccc1O,0.746,IC50 [4]: 7.65 µM; IC50 [5]: 16.4 µM; IC50 [6]: 4.75 µM; IC50 [7]: 0.0604 µM
Nc1c(S(=O)(=O)O)cc(Nc2cccc(Cl)c2)c2c1C(=O)c1ccccc1C2=O,2.34,
CCCc1cccc(Nc2cc(S(=O)(=O)O)c(N)c3c2C(=O)c2ccccc2C3=O)c1,2.99,
CCc1ccc(Nc2cc(S(=O)(=O)O)c(N)c3c2C(=O)c2ccccc2C3=O)cc1,3.21,
Nc1c(S(=O)(=O)O)cc(Nc2ccc(F)cc2C(=O)O)c2c1C(=O)c1ccccc1C2=O [listing 1 of 3 here],,inhibition [3]: 17% and 25%
Nc1c(S(=O)(=O)O)cc(Nc2ccc(O)cc2)c2c1C(=O)c1ccccc1C2=O,3.16,
Nc1c(S(=O)(=O)O)cc(Nc2cccc(C(=O)O)c2)c2c1C(=O)c1ccccc1C2=O,23.4,
Nc1c(S(=O)(=O)O)cc(Nc2ccc(F)cc2)c2c1C(=O)c1ccccc1C2=O,4.04,
Nc1c(S(=O)(=O)O)cc(Nc2ccc(Br)cc2)c2c1C(=O)c1ccccc1C2=O,3.3,
Nc1c(S(=O)(=O)O)cc(Nc2ccc(SCc3cccnc3)cc2)c2c1C(=O)c1ccccc1C2=O,0.409,inhibition [8]: 12%; IC50 [4]: 25 µM; inhibition [9]: 61%; IC50 [5]: 13.1 µM; IC50 [6]: > 100 µM; IC50 [7]: 3.59 µM
Nc1c(S(=O)(=O)O)cc(Nc2ccc(Nc3nc(Cl)nc(Nc4cccc(S(=O)(=O)O)c4)n3)c(S(=O)(=O)O)c2)c2c1C(=O)c1ccccc1C2=O [RB 2],1.14,
Nc1c(S(=O)(=O)O)cc(Nc2ccc(Nc3ccccc3)cc2)c2c1C(=O)c1ccccc1C2=O,1.91,
CCc1ccccc1Nc1cc(S(=O)(=O)O)c(N)c2c1C(=O)c1ccccc1C2=O,3.53,
Nc1c(S(=O)(=O)O)cc(Nc2ccc(Oc3ccc(F)cc3)cc2)c2c1C(=O)c1ccccc1C2=O,1.69,
Cc1cc(Nc2ccc(F)cc2C(=O)O)c2c(c1N)C(=O)c1ccccc1C2=O,100,inhibition [3]: 57%
Cc1cc(Nc2cc(S(=O)(=O)O)c(N)c3c2C(=O)c2ccccc2C3=O)ccc1Cl,1.65,
CCc1cccc(Nc2cc(S(=O)(=O)O)c(N)c3c2C(=O)c2ccccc2C3=O)c1,1.51,
COc1cc(Nc2cc(S(=O)(=O)O)c(N)c3c2C(=O)c2ccccc2C3=O)cc(OC)c1,9.25,
Nc1c(S(=O)(=O)O)cc(Nc2cc(F)ccc2C(=O)O)c2c1C(=O)c1ccccc1C2=O,> 100,inhibition [3]: 33%
Nc1c(S(=O)(=O)O)cc(Nc2ccc(F)cc2C(=O)O)c2c1C(=O)c1ccccc1C2=O [listing 2 of 3 here],> 100,
Cc1ccccc1Nc1cc(S(=O)(=O)O)c(N)c2c1C(=O)c1ccccc1C2=O,3.49,
Nc1c(S(=O)(=O)O)cc(Nc2ccccc2Cl)c2c1C(=O)c1ccccc1C2=O,9.34,

Compound,IC50 [1] [µM],other results
Nc1c(S(=O)(=O)O)cc(Nc2cccc(F)c2)c2c1C(=O)c1ccccc1C2=O,1.39,
Cc1ccc(Nc2cc(S(=O)(=O)O)c(N)c3c2C(=O)c2ccccc2C3=O)cc1,2.82,
Cc1cccc(Nc2cc(S(=O)(=O)O)c(N)c3c2C(=O)c2ccccc2C3=O)c1,2.22,
Cc1cccc(Nc2cc(S(=O)(=O)O)c(N)c3c2C(=O)c2ccccc2C3=O)c1C,2.63,
Nc1c(S(=O)(=O)O)cc(Nc2ccc(Oc3ccc(Br)cc3)cc2)c2c1C(=O)c1ccccc1C2=O,1.76,
Cc1ccc(C)c(Sc2ccc(Nc3cc(S(=O)(=O)O)c(N)c4c3C(=O)c3ccccc3C4=O)cc2)c1,0.395,IC50 [4]: 2.72 µM; IC50 [5]: 6.52 µM; IC50 [6]: 2.67 µM; IC50 [7]: 2.96 µM
COc1cccc(Nc2cc(S(=O)(=O)O)c(N)c3c2C(=O)c2ccccc2C3=O)c1 [listing 3 of 3 here],> 10,
Nc1c(S(=O)(=O)O)cc(Nc2cc(Cl)ccc2C(=O)O)c2c1C(=O)c1ccccc1C2=O,2.76,
COc1ccccc1Nc1cc(S(=O)(=O)O)c(N)c2c1C(=O)c1ccccc1C2=O,3.98,
Cc1ccc(Nc2cc(S(=O)(=O)O)c(N)c3c2C(=O)c2ccccc2C3=O)c(C)c1,3.58,
Nc1c(S(=O)(=O)O)cc(Nc2cc(F)cc(F)c2)c2c1C(=O)c1ccccc1C2=O,12.5,
COc1cc(Nc2cc(S(=O)(=O)O)c(N)c3c2C(=O)c2ccccc2C3=O)ccc1Cl,3.37,
COc1cccc(Nc2cc(C)c(N)c3c2C(=O)c2ccccc2C3=O)c1,> 30,inhibition [2]: 38%
Nc1c(S(=O)(=O)O)cc(Nc2ccccc2)c2c1C(=O)c1ccccc1C2=O [ACID BLUE 25],1.97 to 3.1,IC50 [4]: 17.6 µM; IC50 [5]: 17.1 µM; IC50 [6]: 2.79 µM; IC50 [7]: 3.12 µM
Cc1ccc(Sc2ccc(Nc3cc(S(=O)(=O)O)c(N)c4c3C(=O)c3ccccc3C4=O)cc2)cc1C,0.482,IC50 [4]: 4.55 µM; IC50 [5]: 10.2 µM; IC50 [6]: 4.36 µM; IC50 [7]: 2.34 µM
COc1cc(Nc2cc(S(=O)(=O)O)c(N)c3c2C(=O)c2ccccc2C3=O)ccc1F,1.54,
Nc1c(S(=O)(=O)O)cc(Nc2ccc(Oc3ccccc3)cc2)c2c1C(=O)c1ccccc1C2=O,1.94,
Nc1c(S(=O)(=O)O)cc(Nc2ccc(Cl)cc2C(=O)O)c2c1C(=O)c1ccccc1C2=O,> 100,inhibition [3]: 31%
Nc1c(S(=O)(=O)O)cc(Nc2ccc(Sc3ccccc3)cc2)c2c1C(=O)c1ccccc1C2=O,1.18,
Nc1c(S(=O)(=O)O)cc(Nc2ccc([N+](=O)[O-])cc2C(=O)O)c2c1C(=O)c1ccccc1C2=O,> 30,inhibition [2]: 30%
Nc1c(S(=O)(=O)O)cc(Nc2ccc(F)cc2C(=O)O)c2c1C(=O)c1ccccc1C2=O [listing 3 of 3 here],> 100,
COc1cc(Nc2cc(S(=O)(=O)O)c(N)c3c2C(=O)c2ccccc2C3=O)ccc1C,4.13,
